Test results as given in ChEMBL document CHEMBL1122785, “Synthesis and evaluation of a series of 2'-O-acyl derivatives of 9-beta-D-arabinofuranosyladenine as antiherpes agents” (J Med Chem, 1984).
Converted amounts (≈) assume the structure as drawn.

Key:
[1] = Solubility of 10 mg compound in aqueous buffer at pH 7.3 and 37 degree Centigrade after 8.0 hr; type: physicochemical; details: read-out: Concentration
In short: (§1)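 Crystalline compound (stated amount) was agitated in 1 mL phosphate-buffered saline (NaH2PO4/NaCl, pH 7.3) at 37 °C. At each time point samples were centrifuged 5 min at 14000 rpm. Supernatant was diluted in mobile phase and quantified by HPLC against standards. Concentrations were corrected for prodrug decomposition.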

[2] = Solubility of 10 mg compound in aqueous buffer at pH 7.3 and 37 degree Celsius after 13.5 hr; type: physicochemical; details: read-out: Concentration; in short: as §1
[3] = Solubility of 10 mg compound in aqueous buffer at pH 7.3 and 37 degree Celsius after 4.0 hr; type: physicochemical; details: read-out: Concentration; in short: as §1
[4] = Compound was evaluated for the octanol/water partition coefficient at 37 degree Celsius at 24.5 hour; type: physicochemical
In short: (§2)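 Dilute aqueous solutions were equilibrated with 1-octanol at 37 °C. At each sampling interval the tubes were centrifuged. Aliquots of the octanol layer, then of the water layer, were diluted into methanol and stored at -20 °C for analysis.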

[5] = Compound was evaluated for the octanol/water partition coefficient at 37 degree Celsius at 3.0 hr; type: physicochemical; in short: as §2
[6] = Compound was evaluated for the octanol/water partition coefficient at 37 degree Celsius at 4.5 hour; type: physicochemical; in short: as §2
Human alphaherpesvirus 1 [7] = test: virus rating as the measure of the activity against herpes simplex virus type 1(strain 377); type: functional
Human alphaherpesvirus 1 [8] = test: In vitro activity against herpes simplex virus type 1(strain 377) and the minimum inhibitory concentration was determined; type: functional
[9] = Solubility of 20 mg compound in aqueous buffer at pH 7.3 and 37 degree Celsius after 13.5 hr; type: physicochemical; details: read-out: Concentration; in short: as §1
[10] = Solubility of 20 mg compound in aqueous buffer at pH 7.3 and 37 degree Celsius after 4.0 hr; type: physicochemical; details: read-out: Concentration; in short: as §1
[11] = Solubility of 20 mg compound in aqueous buffer at pH 7.3 and 37 degree Centigrade after 8.0 hr; type: physicochemical; details: read-out: Concentration; in short: as §1
[12] = Compound was evaluated for the octanol/water partition coefficient at 37 degree Celsius at 1.0hr; type: physicochemical; details: 1 h; in short: as §2
[13] = Compound was evaluated for the octanol/water partition coefficient at 37 degree Celsius at 10.5 hour; type: physicochemical; in short: as §2
[14] = Solubility of 150 mg compound in aqueous buffer at pH 7.3 and 37 degree Celsius after 4.0 hr; type: physicochemical; details: read-out: Concentration; in short: as §1
[15] = Solubility of 150 mg compound in aqueous buffer at pH 7.3 and 37 degree Celsius after 8.0 hr; type: physicochemical; details: read-out: Concentration; in short: as §1
Human alphaherpesvirus 1 [16] = test: Compound was evaluated for its activity against herpes simplex virus type 1(strain 377) and the minimum inhibitory concentration was determined; type: functional

solubility at 8 h [1] [µg/mL] | solubility at 13.5 h [2] [µg/mL] | solubility at 4 h [3] [µg/mL] | Partition coefficient [4] | Partition coefficient [5] | Partition coefficient [6] | MIC50 (Human alphaherpesvirus 1 [8]) [µg/mL] | solubility at 13.5 h [9] [mg/mL] | solubility at 4 h [10] [mg/mL] | solubility at 8 h [11] [mg/mL] | Partition coefficient [12] | Partition coefficient [13] | solubility at 4 h [14] [mg/mL] | solubility at 8 h [15] [mg/mL] | MIC50 (Human alphaherpesvirus 1 [16]) [µg/mL] | Compound | VR (Human alphaherpesvirus 1 [7])
3540 (≈ 10.5 mM) | 3310 (≈ 9.81 mM) | 3380 (≈ 10 mM) | 0.975 | 0.911 | 0.969 | 71.9 (≈ 0.213 mM) | – | – | – | – | – | – | – | – | CCCC(=O)O[C@H]1C(n2cnc3c(N)ncnc32)O[C@H](CO)[C@@H]1O (some centres undefined) | 1.5
– | – | – | 2.8 | 2.5 | 2.2 | 56.8 (≈ 0.162 mM) | 11 (≈ 31.3 mM) | 9.28 (≈ 26.4 mM) | 10.8 (≈ 30.7 mM) | 2.5 | 3 | – | – | – | CCCCC(=O)O[C@H]1C(n2cnc3c(N)ncnc32)O[C@H](CO)[C@@H]1O (some centres undefined) | 2.6
– | – | – | 0.329 | 0.359 | 0.318 | 29.3 (≈ 0.0906 mM) | 13 (≈ 40.2 mM) | 11.1 (≈ 34.3 mM) | 11 (≈ 34 mM) | 0.336 | 0.335 | – | – | – | CCC(=O)O[C@H]1C(n2cnc3c(N)ncnc32)O[C@H](CO)[C@@H]1O (some centres undefined) | 1.9
– | – | – | 0.122 | 0.134 | 0.118 | 26.2 (≈ 0.0847 mM) | – | – | – | 0.149 | 0.127 | 93.6 (≈ 303 mM) | 93.6 (≈ 303 mM) | – | CC(=O)O[C@H]1C(n2cnc3c(N)ncnc32)O[C@H](CO)[C@@H]1O (some centres undefined) | 2.3
– | – | – | – | – | – | – | – | – | – | – | – | – | – | 9.5 (≈ 0.0355 mM) | Nc1ncnc2c1ncn2[C@@H]1O[C@H](CO)[C@@H](O)[C@@H]1O [VIDARABINE] | 2
